A selection: hits, their analogues and other compounds. The true share with any hit is near 1.9%.
ABHD5 PLIN5 PPI = ABHD5-PLIN5 interaction inhibitors, primary screen, cell lysate, split luciferase complementation, luminescence | Perilipin-5 (Homo sapiens) + 1-acylglycerol-3-phosphate O-acyltransferase ABHD5 (Homo … | 360,000 tested, 0.78% active | Split G. princeps luciferase complementation, 4 h | inhibition, % at 4 µM;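 active = inhibition above the mean inhibition across every tested compound plus 3 SD, cut at about 22% in these data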;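 note: 0% = DMSO only wells and the 100% control is not disclosed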
NadD block = inhibitors of S. aureus NadD, primary screen, biochemical, colorimetric, uHTS. purified NadD enzyme, colorimetric absorbance read-out. inhibition, % at 20 µM. 360,000 tested, 0.78% active. AID 602399, 2012; in the data active = inhibition above about 26%
Xi reactivation = activators of inactive X chromosome reactivation, primary screen, imaging, XiGFP fibroblasts, GFP high-content imaging, set 2. XiGFP mouse fibroblasts, % GFP-positive cells imaging, 3 d; cells co-treated with 5-aza-dC sensitizer; scaled so ellipticine positive control = 100%. activation, % at 7.58 µM. 360,000 tested, 0.055% active. AID 743238, 2013;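 active = mean normalized replicate activation at least 10% and every replicate at or above 10%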;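 note: 0% = median of on-plate neutral control wells and 100% = ellipticine 6 µM median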
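Material: XiGFP fibroblasts, SV40-immortalized. Buffer or medium: DMEM plus 5-aza-dC sensitizer. Compound: single concentration per compound, delivered by pin transfer. Times: 3 days compound exposure. Controls: ellipticine 6 µM.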
Rpn11 inh = Rpn11 (PSMD14) deubiquitinase inhibitors, primary screen, biochemical, fluorescence polarization, uHTS | human 26S proteasome, Ub4-pepOG fluorescence polarization; 20S core pre-blocked with epoxomicin | inhibition, % at 20 µM | 360,000 tested, 0.59% active;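 active = inhibition at 20 µM, scaled to each plate's controls, above about 33%, limit read from the data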
Rin1-Abl PPI inh = inhibitors of Rin1-Abl protein binding, primary screen, biochemical, TR-FRET; AID 588664, 2011; Tyrosine-protein kinase ABL1 (Homo sapiens) + Ras and Rab interactor 1 (Homo sapiens), …; inhibition, % at 7.35 µM; 360,000 tested, 0.4% active; in the data active = inhibition above about 5%, passing the limit was not always enough
Rpn11 confirm = Rpn11 (PSMD14) deubiquitinase inhibitors, confirmation, biochemical, fluorescence polarization, single concentration; inhibition, % at 20 µM; 1,900 tested, 29% active; purified human 26S proteasome, Ub4-pepOG fluorescence polarization; proteasome pretreated with epoxomicin; shares compounds with Rpn11 inh; AID 602318, 2012
MMP-2 inh = MMP-2 enzyme inhibition, confirmation, counter-screen for RPN11 inhibitor project, biochemical, fluorescence, single concentration. inhibition, % at 20 µM. 1,900 tested, 4% active. shares compounds with Rpn11 inh. recombinant MMP-2, FRET peptide cleavage fluorescence;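 note: human MMP-2 activated beforehand with APMA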
Target sequence (P08253 whole entry, looked up): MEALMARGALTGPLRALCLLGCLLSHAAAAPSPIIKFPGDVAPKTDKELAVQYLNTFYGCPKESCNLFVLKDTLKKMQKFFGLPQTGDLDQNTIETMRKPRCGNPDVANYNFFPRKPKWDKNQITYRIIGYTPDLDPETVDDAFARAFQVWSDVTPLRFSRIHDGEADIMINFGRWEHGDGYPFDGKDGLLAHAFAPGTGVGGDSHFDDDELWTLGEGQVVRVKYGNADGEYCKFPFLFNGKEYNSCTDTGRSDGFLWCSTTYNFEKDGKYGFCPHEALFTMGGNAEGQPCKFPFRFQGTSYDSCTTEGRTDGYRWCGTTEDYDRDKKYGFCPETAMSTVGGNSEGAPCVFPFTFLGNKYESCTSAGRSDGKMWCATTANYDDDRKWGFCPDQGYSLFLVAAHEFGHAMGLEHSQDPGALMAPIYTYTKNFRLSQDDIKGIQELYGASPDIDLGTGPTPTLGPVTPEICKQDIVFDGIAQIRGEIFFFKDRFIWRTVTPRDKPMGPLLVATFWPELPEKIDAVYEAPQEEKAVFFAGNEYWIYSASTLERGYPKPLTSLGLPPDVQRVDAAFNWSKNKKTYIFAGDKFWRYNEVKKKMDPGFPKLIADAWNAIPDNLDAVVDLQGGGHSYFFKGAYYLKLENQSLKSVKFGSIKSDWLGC
Thrombin FP = bovine thrombin protease inhibition, confirmation, counter-screen for Rpn11 inhibitor project, biochemical, fluorescence polarization, single concentration; shares compounds with Rpn11 inh; bovine thrombin cleavage of Ub4-pepOG; inhibition, % at 20 µM; 1,900 tested, 13% active; AID 602333, 2012;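 active = mean inhibition at least 40% at 20 µM, or signal 3 deviations below plate average, so some actives read negative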;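 note: plate controls were thrombin with DMSO for no effect and buffer wells lacking thrombin for full effect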
NadD inh conf = inhibitors of S. aureus NadD, confirmation, biochemical, colorimetric, single concentration; shares compounds with NadD block; inhibition, % at 20 µM; purified S. aureus NadD, colorimetric enzyme assay; 2,000 tested, 13% active; in the data active = inhibition mostly above about 42%, no sharp cut-off; inactive = mostly below about 42%
Numbers without * were called inactive. Cut-off read from the data, not from the text of the source, unless noted: active = inhibition above about 40%; inactive = the rest.

Screening COc1ccc(C(=O)Nc2ccc(N3CCCC3)cc2)cc1 returned ABHD5 PLIN5 PPI 2, NadD block 40*, Rpn11 inh 43*, Rin1-Abl PPI inh -3, Rpn11 confirm 13, MMP-2 inh -10, Thrombin FP -6 and NadD inh conf 0.
`COc1ccccc1NC(=O)c1sc2ncn(CC(=O)Nc3ccccc3)c(=O)c2c1C` gave ABHD5 PLIN5 PPI 6, NadD block 30*, Xi reactivation 0, Rpn11 inh 49*, Rin1-Abl PPI inh 0, Rpn11 confirm 27, MMP-2 inh 18, Thrombin FP 9 and NadD inh conf 5.
CCOc1ccc2nc(N3C(=O)/C(=C/c4ccc(Cl)cc4)NC3=S)sc2c1 was read as ABHD5 PLIN5 PPI -4, NadD block 49*, Xi reactivation 0, Rpn11 inh 47*, Rin1-Abl PPI inh 2, Rpn11 confirm 31, MMP-2 inh -6, Thrombin FP 0 and NadD inh conf 12.
`N#Cc1ccccc1Cn1cc(/C=N/Nc2ccc([N+](=O)[O-])cn2)c2ccccc21` gave ABHD5 PLIN5 PPI 6, NadD block 32*, Xi reactivation 1, Rpn11 inh 60*, Rin1-Abl PPI inh -6, Rpn11 confirm 34, MMP-2 inh -15, Thrombin FP 2 and NadD inh conf 5.
Screening NC(=S)NNc1ccnc2cc(Cl)ccc12 returned ABHD5 PLIN5 PPI -4, NadD block -3, Xi reactivation 0, Rpn11 inh 0 and Rin1-Abl PPI inh -2.
For O=C(c1cccs1)N1CCN(c2nnc(-c3ccccc3)c3ccccc23)CC1 the results were ABHD5 PLIN5 PPI 2, NadD block 2, Xi reactivation 0, Rpn11 inh -10 and Rin1-Abl PPI inh -3.
For O=C(/C=C/c1ccco1)Nc1ccc(-c2nc3ccccc3[nH]2)cc1 the results were ABHD5 PLIN5 PPI 10, NadD block 34*, Xi reactivation 0, Rpn11 inh 56*, Rin1-Abl PPI inh -1, Rpn11 confirm 5, MMP-2 inh -2, Thrombin FP -35 and NadD inh conf 3.
COc1ccc2c3c([nH]c2c1)[C@@H](CO)N(CC1CC1)CC31CN(C(=O)c2cccc(F)c2)C1 was read as Xi reactivation 0.
C[C@@H]1CN([C@@H](C)CO)C(=O)c2cccc(NC(=O)Nc3cccc4ccccc34)c2O[C@@H]1CN(C)Cc1ccc(C(=O)Nc2ccccc2N)cc1 was read as Xi reactivation -1.
CCC(=O)N1CCN(c2nc3ccccc3s2)CC1 was read as ABHD5 PLIN5 PPI -2, NadD block 1, Rpn11 inh 0 and Rin1-Abl PPI inh 0.
CCC(=O)N1CC2(C1)[C@H](c1ccccc1)[C@@H](CO)N2Cc1cccc(Cl)c1 was read as Xi reactivation 0.
CNC(=O)C[C@@H]1CC[C@@H]2[C@@H](COc3ccc(NC(=O)c4cccc(OC)c4)cc3C(=O)N2C)O1 was read as Xi reactivation 0.
`CC(C)=CCC/C(C)=C/CNC(=O)C[C@H]1C[C@H](C(=O)N2CCCCC2)[C@@]2(CCc3ccccc3)c3[nH]c4cc(-c5ccco5)ccc4c3CCN2C1=O` gave ABHD5 PLIN5 PPI 2, NadD block 44*, Rpn11 inh 47*, Rin1-Abl PPI inh -1, Rpn11 confirm 15, MMP-2 inh 3, Thrombin FP 3 and NadD inh conf 11.
`COc1cccc(C#Cc2ccc([C@H]3[C@H](CO)N4C(=O)CN(C(=O)Cc5cccnc5)C[C@@H]34)cc2)c1` gave Xi reactivation 0.
Cc1ccc(NC(=O)CCCCCNS(=O)(=O)c2ccc(C)cc2)cc1 was read as ABHD5 PLIN5 PPI -4, NadD block -3, Xi reactivation 0, Rpn11 inh -7 and Rin1-Abl PPI inh -1.
COc1ccc2c3c([nH]c2c1)[C@@H](CO)NCC31CN(C(=O)C2CCCC2)C1 was read as Xi reactivation 0.
Screening CCC(=O)N1C[C@@H](C)[C@@H](OC)CN(C)C(=O)c2cc(NC(=O)NC3CCCC3)ccc2OC[C@@H]1C returned Xi reactivation 0.
O=C(/C=C/c1ccc(Br)cc1)NC(=S)Nc1ccc(S(=O)(=O)Nc2nccs2)cc1 was read as ABHD5 PLIN5 PPI -1, NadD block 54*, Xi reactivation 0, Rpn11 inh 129*, Rin1-Abl PPI inh -4, Rpn11 confirm 22, MMP-2 inh 18, Thrombin FP 0 and NadD inh conf 17.
For CC1Nc2ncnc(N3CCc4ccccc4C3)c2N(Cc2ccc(Cl)cc2)C1=O (stereo not drawn) the results were ABHD5 PLIN5 PPI 20, NadD block 43*, Rpn11 inh 43*, Rin1-Abl PPI inh 2, Rpn11 confirm 31, MMP-2 inh 4, Thrombin FP 15 and NadD inh conf 11.
Cc1cccc(N2CCN(C(=O)c3ccc4nccnc4c3)CC2C)c1 (stereo not drawn) was read as ABHD5 PLIN5 PPI -1, NadD block 5, Xi reactivation 0, Rpn11 inh 5 and Rin1-Abl PPI inh 3.

Assay outcomes: PubChem, several laboratories
